Screens from PubChem BioAssay.
An excerpt weighted towards active compounds, which were near 0.9% of everything screened.
RGS16-Gao: RGS16-Galphao interaction regulator (human); bead-based flow cytometry RGS16-Galphao binding, fluorescence; actives lie on both sides; binding response (% of control), % at 10 µM; 220,000 compounds, 0.38% hits; AID 1441;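 further: Galphao activated by GDP with aluminum fluoride before binding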
RGS7-Gao reg: regulators of human RGS7-Galphao interaction. P09471. 220,000 compounds, 0.35% hits. binding response (% of control), % at 10 µM. AID 1439. Multiplexed bead flow cytometry, RGS7-Galphao binding; actives lie on both sides; in the data active means binding response below about 49% or above about 150%; inconclusive means no clear call, values can overlap the other calls; inactive means in between;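 further: fluorescent Galphao held in activated GDP-AlF4 state binding bead-coupled RGS7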
ABCB1 inh: human ABCB1 inhibition, ABCG2 as counter-screen | P08183 | CCRF-Adr cells, JC-1 efflux, flow cytometry | inhibition, % at 6.6 µM | 190,000 compounds, 0.067% hits; in the data active means inhibition above about 40%;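 further: 0% = vehicle and 100% = reference inhibitor; higher value means more JC-1 retained so stronger ABCB1 efflux block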
RGS8-Gao reg: modulates binding of RGS8 to human Galphao; P09471; 220,000 compounds, 0.34% hits; response (percent of control binding), % at 10 µM; multiplexed bead flow cytometry; actives lie on both sides; in the data active means response below about 60% or above about 140%; inactive means in between;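 further: Galphao activated as the GDP aluminium fluoride complex binding bead-coupled RGS8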
RGS4-Gao reg: modulates binding of RGS4 to human Galphao; P09471; Multiplexed bead flow cytometry; actives lie on both sides; binding response (% of control), % at 10 µM; 220,000 compounds, 0.33% hits; AID 1415; in the data active means binding response below about 49% or above about 150%; inactive means in between;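 further: fluorescent Galphao activated with aluminum fluoride binding bead-coupled RGS4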
ABCG2 inh: human ABCG2 inhibition, ABCB1 as counter-screen. Q9UNQ0. IgMXP3 cells, JC-1 efflux, flow cytometry. inhibition, % at 6.6 µM. 190,000 compounds, 0.1% hits. AID 1325;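 active means inhibition above 80%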;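 further: 0% = DMSO and 100% = nicardipine control wells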
Target sequence (Q9UNQ0 whole entry, looked up): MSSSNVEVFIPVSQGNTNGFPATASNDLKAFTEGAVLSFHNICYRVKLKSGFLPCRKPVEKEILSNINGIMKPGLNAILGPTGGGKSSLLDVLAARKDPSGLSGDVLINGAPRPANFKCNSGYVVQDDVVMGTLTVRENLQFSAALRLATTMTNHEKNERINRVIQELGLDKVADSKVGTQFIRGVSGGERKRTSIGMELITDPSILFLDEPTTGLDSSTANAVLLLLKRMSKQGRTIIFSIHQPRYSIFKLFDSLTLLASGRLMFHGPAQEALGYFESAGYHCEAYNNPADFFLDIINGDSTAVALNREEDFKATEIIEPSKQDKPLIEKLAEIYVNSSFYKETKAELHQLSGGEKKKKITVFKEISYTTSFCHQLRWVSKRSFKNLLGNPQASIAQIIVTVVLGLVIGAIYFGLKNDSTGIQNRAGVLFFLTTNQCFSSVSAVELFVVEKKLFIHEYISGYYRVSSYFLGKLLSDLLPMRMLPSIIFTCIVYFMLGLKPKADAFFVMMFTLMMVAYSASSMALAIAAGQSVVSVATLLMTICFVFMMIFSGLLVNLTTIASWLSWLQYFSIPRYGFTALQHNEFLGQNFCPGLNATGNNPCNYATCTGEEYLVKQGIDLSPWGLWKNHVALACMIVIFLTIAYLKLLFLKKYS
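Times: 10 min at 25 °C | Test system: Two drug-resistant human cell lines, ABCG2 and ABCB1 | Quantity: 3 million cells/mL final, two lines in 1:1 ratio | Signal: Flow cytometry, 530 nm JC-1 signal | Dosing: Compound at 6.6 µM | Controls: Nicardipine and DMSO wells | Reagent: JC-1 as fluorescent efflux pump substrate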
RGS-Gao: RGS4-Galphao interaction regulator (human). shares compounds with RGS16-Gao. AID 1504. RGS4–Galpha-o binding response, % at 10 µM. 1,600 compounds, 99% hits. multiplexed bead flow cytometry, RGS–Galpha-o binding;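 further: fluorescently labeled Galpha-o bound to GDP with aluminium fluoride binding biotinylated RGS beads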
Biotin-avidin: counter-screen: compounds disrupting biotin binding to avidin beads; shares compounds with RGS16-Gao; streptavidin beads, fluorescein-biotin binding, flow cytometry; inhibition, % at 10 µM; 1,700 tested, under 10 active;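 active means inhibition above 50%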;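 further: median green fluorescence of gated singlet beads compared with DMSO control wells; 0% = DMSO wells and 100% = complete loss of bead fluorescence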
RGS8-Gao single: RGS8-Galphao interaction regulation, single point confirmation | shares compounds with RGS16-Gao | bead-based flow cytometry RGS8-Galphao binding, fluorescence; actives lie on both sides | binding response (% of control), % at 10 µM | 1,700 compounds, 3% hits | AID 1836; in the data active means binding response below about 72% or above about 130%; inactive means in between;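 further: Galphao activated as GDP AlF4 complex before binding bead RGS8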
RGS7-Gao single: RGS7-Galphao interaction regulation, single point confirmation. 1,700 compounds, 7.8% hits. response (percent of control binding), % at 10 µM. shares compounds with RGS16-Gao. bead-based flow cytometry RGS7-Galphao binding; actives lie on both sides; in the data active means response below about 75% or above about 130%; inactive means in between;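 further: fluorescent Galphao activated with GDP and aluminum fluoride binding bead-coupled RGS7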
RGS16-Gao single: confirmation of regulators of human RGS16-Galphao interaction | shares compounds with RGS16-Gao | response (% of control binding), % at 10 µM | bead-based flow cytometry, RGS16-Galphao binding; actives lie on both sides | 1,700 compounds, 4% hits; in the data active means response below about 74% or above about 130%; inactive means in between;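 further: Galphao activated as the GDP aluminium fluoride complex binding bead-coupled RGS16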
RGS4-Gao confirm: confirmation of regulators of human RGS4-Galphao interaction. shares compounds with RGS16-Gao. RGS4-Galphao binding, multiplexed bead flow cytometry; actives lie on both sides. binding response (% of control), % at 10 µM. 1,700 compounds, 4% hits; in the data active means binding response below about 74% or above about 130%; inactive means in between
RGS19-Gao single: confirmation of regulators of human RGS19-Galphao interaction | 1,700 compounds, 5% hits | shares compounds with RGS16-Gao | response (percent of control binding), % at 10 µM | bead-based flow cytometry RGS19-Galphao binding; actives lie on both sides; in the data active means response below about 50% or above about 160%; inactive means in between;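 further: 100% = no compound control and 0% = blank background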
* = called active by the depositor; ? = inconclusive; . = not tested or not shown; [ ] = another dose, or the depositor's remark. Unless noted, how the calls were made is not given here.

SMILES	RGS16-Gao	RGS7-Gao reg	ABCB1 inh	RGS8-Gao reg	RGS4-Gao reg	ABCG2 inh	RGS-Gao	Biotin-avidin	RGS8-Gao single	RGS7-Gao single	RGS16-Gao single	RGS4-Gao confirm	RGS19-Gao single
Cc1cc(NC(=O)COC(=O)[C@H](Cc2c[nH]c3ccccc23)NC(=O)c2ccc(F)cc2)no1	122.6	105.1	-0.1	111.1	108.2	0.2	.	.	.	.	.	.	.
CC1CCN(C(=O)c2ccc(NS(C)(=O)=O)cc2)CC1	.	.	0.2	.	.	1.1	.	0.8	101.5	103.5	100.6	102.4	87.5
Cn1c(-n2c(CCCN3C(=O)c4ccccc4C3=O)nc3ccccc3c2=O)nc2ccccc21	725.0	116.0	2.7	117.8	180.5*[activator]	4.0	.	-1.3	102.5	106.7	103.4	103.4	104.7
O=C(COC(=O)Cc1cccc(C(F)(F)F)c1)NC1CC1	6.5*	12.1*	0.0	11.8*	15.6*	0.5	.	0.3	105.5	103.5	106.2	104.8	115.9
Cc1ccc2cc3cc(C(=O)N4CCN(Cc5ccccc5)CC4)sc3nc2c1	193.2*[activator]	162.0*[activator]	0.3	124.0	171.7*[activator]	1.9	.	-0.5	99.4	94.5	97.0	95.1	90.0
COc1ccc(/C=C(\NC(=O)c2ccccc2)C(=O)NNC(=O)CCN2CCOCC2)cc1	101.7	99.3	1.0	101.4	98.6	3.1	.	.	.	.	.	.	.
O=C(NCc1ccccc1)C1CCC1	13.9*	95.6	0.0	86.1	95.9	0.2	95.9*	0.4	97.9	94.6	97.0	98.4	97.4
CC(NC(=O)Cc1cccs1)C(c1cccs1)N1CCOCC1 (configuration not stated)	7.5*	44.9*	0.7	45.5*	39.3*	0.8	.	1.4	111.2	118.5	109.9	114.3	105.2
NC(=O)SC/C(=N\S(=O)(=O)c1ccccc1)Nc1ccccc1	418.5*[activator]	268.1*[activator]	-0.3	118.1	349.8*[activator]	1.0	.	1.9	96.7	88.1	99.9	94.0	88.4
CN(C)c1cc(N/N=C/c2ccc(Cl)cc2)nc(N(C)C)n1	107.2	100.7	0.6	102.8	102.7	2.3	.	.	.	.	.	.	.
CCC12CN3CCN(CC(C3)/C1=N\NC(=O)c1ccc(Cl)cc1)C2	94.2	90.5	0.3	97.2	98.5	2.6	.	.	.	.	.	.	.
CCc1nnc(NC(=O)CC(=O)Nc2ccccc2C(=O)O)s1	.	.	0.1	.	.	-0.7	.	-0.3	97.7	97.8	100.0	98.6	87.7
Cc1cc(C)c(S(=O)(=O)NCC2CCC(C(=O)NCc3ccccn3)CC2)c(C)c1 (configuration not stated)	99.1	100.5	0.5	97.4	105.0	1.6	.	.	.	.	.	.	.
COC(=O)CC1C(=O)NCCN1C(=O)Nc1ccc(Cl)c(Cl)c1 (configuration not stated)	.	.	0.4	.	103.9	-0.1	.	-0.9	101.6	99.4	99.3	102.4	87.0
Cc1ccc(S(=O)(=O)N/N=C/c2cccc([N+](=O)[O-])c2)cc1	-8.2*	80.0	0.0	73.6	83.3	-1.6	83.3*	0.9	98.9	89.7	96.4	94.3	81.5
O=C(/C=C/c1ccc(Br)o1)OCc1ccccc1	.	.	0.2	.	.	0.5	.	1.6	102.7	107.2	110.3	105.3	102.5
Cc1ccc(N2C(=O)C(Cc3ccc(O)cc3)NC2=S)cc1C (configuration not stated)	107.3	102.0	-0.4	101.2	100.9	-5.2	.	.	.	.	.	.	.
Cc1c(N(CC(=O)O)S(=O)(=O)c2ccccc2)c(=O)n(-c2ccccc2)n1C	113.3	107.0	0.0	107.0	103.5	0.8	.	.	.	.	.	.	.
O=C(NCC1CCS(=O)(=O)C1)Oc1ccccc1 (configuration not stated)	291.3*[activator]	107.9	-0.2	112.0	108.5	0.1	108.5*	1.0	101.9	105.8	103.3	103.5	96.5
Cc1c(C#N)c(NC(=O)CCl)n(Cc2ccccc2)c1C	102.5	98.8	0.2	101.4	98.4	1.2	.	.	.	.	.	.	.
Cc1ccc(-n2c(=S)[nH]c3[nH]ncc3c2=O)cc1	98.1	98.8	-0.1	100.1	101.2	0.0	.	.	.	.	.	.	.
Cc1ccc(NC2(c3nnnn3-c3c(C)cccc3C)CCCCC2)cc1	280.8*[activator]	112.4	1.6	135.1	116.1	7.9	116.1*	-0.7	97.8	93.0	98.7	96.6	98.5
CC(C)NC(=O)CSc1nnc(-c2ccc(F)cc2)c2ccccc12	100.8	99.4	0.3	99.7	95.8	4.4	.	.	.	.	.	.	.
O=S(=O)(c1ccc(-c2ccccn2)s1)N1CCC2(CC1)OCCO2	97.9	?	.	100.2	100.0	.	.	.	.	.	.	.	.
N=c1sccn1CC(=O)Nc1cccc(S(=O)(=O)N2CCCCCC2)c1	91.7	?	0.4	94.3	95.0	1.6	.	.	.	.	.	.	.
SMILES	RGS16-Gao	RGS7-Gao reg	ABCB1 inh	RGS8-Gao reg	RGS4-Gao reg	ABCG2 inh	RGS-Gao	Biotin-avidin	RGS8-Gao single	RGS7-Gao single	RGS16-Gao single	RGS4-Gao confirm	RGS19-Gao single
CCOC(=O)/C(C#N)=N\Nc1cc(Cl)ccc1OC	98.1	?	.	98.2	103.3	.	.	.	.	.	.	.	.
O=C1CCCCC/C1=N/Nc1ccc(OCc2ccccc2)cc1	109.2	?	.	101.4	108.4	.	.	.	.	.	.	.	.
CC1CC(=O)Nc2ccccc2N1C(=O)Nc1ccc(F)cc1 (configuration not stated)	.	.	.	94.5	.	.	.	0.5	100.6	99.3	99.4	98.8	96.6
O=C(Oc1ccc(Br)cc1)c1cncc(Br)c1	170.0	159.0*[activator]	0.1	109.9	170.7*[activator]	0.9	.	0.2	103.0	111.8	105.5	105.6	102.3
O=C1S/C(=C\c2ccc(N3CCOCC3)o2)C(=O)N1c1ccccc1	97.2	104.2	0.1	90.9	102.4	1.5	.	.	.	.	.	.	.
Cc1ccc(NC(=O)CO/N=C(\N)c2nonc2N)cc1C	25.0*	92.2	0.2	79.8	91.9	41.0	91.9*	-5.2	103.2	106.1	104.6	102.6	86.9
NC(=O)c1ccc(C23CC4CC(CC(C4)C2)C3)o1	202.2*[activator]	95.5	0.5	118.3	100.6	2.9	100.6*	-0.7	109.8	99.7	108.4	98.7	90.1
